Assay results reported in ChEMBL document CHEMBL4765378, “Discovery of simplified benzazole fragments derived from the marine benzosceptrin B as necroptosis inhibitors involving the receptor interacting protein Kinase-1” (Eur J Med Chem, 2020).

Key:
[1] = biological target: T1, Receptor-interacting serine/threonine-protein kinase 1 (Homo sapiens) (UniProt Q13546); experiment: Inhibition of RIPK1 in human FADD-deficient Jurkat I 2.1 cells assessed as protection against TNFalpha-induced necroptosis by measuring remaining viable cells at 10 uM measured after 24 hrs by MTS assay relative to TNFalpha; type: cell-based
T1 sequence (whole entry): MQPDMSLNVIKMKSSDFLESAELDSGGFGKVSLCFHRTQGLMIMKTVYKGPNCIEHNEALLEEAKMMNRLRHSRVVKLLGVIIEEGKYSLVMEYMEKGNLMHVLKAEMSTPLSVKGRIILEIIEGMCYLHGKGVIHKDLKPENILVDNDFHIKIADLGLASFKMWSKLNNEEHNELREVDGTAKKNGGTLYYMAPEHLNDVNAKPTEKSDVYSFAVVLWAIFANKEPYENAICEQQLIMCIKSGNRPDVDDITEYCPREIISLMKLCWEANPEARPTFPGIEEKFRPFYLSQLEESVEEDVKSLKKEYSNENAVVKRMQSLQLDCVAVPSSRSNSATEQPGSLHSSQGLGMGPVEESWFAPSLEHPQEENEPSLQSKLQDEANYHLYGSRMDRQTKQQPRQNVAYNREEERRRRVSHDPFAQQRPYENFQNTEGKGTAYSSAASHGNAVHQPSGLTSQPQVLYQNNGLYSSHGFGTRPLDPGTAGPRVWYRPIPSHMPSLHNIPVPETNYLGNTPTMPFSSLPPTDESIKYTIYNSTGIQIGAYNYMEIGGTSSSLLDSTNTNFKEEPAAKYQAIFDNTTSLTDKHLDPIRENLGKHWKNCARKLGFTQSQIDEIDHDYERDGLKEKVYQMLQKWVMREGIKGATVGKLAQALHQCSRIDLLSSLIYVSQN
Outline: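 FADD-deficient Jurkat cells co-treated 24 h with 10 ng/ml human recombinant TNF-α and 10 μM compound; MTS viability normalized to DMSO control (100%); protection delta = viability with TNF-α plus compound minus viability with TNF-α alone (negative if toxic); n = 3.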

[2] = biological target: T1, Receptor-interacting serine/threonine-protein kinase 1 (Homo sapiens); experiment: Inhibition of RIPK1 in human FADD-deficient Jurkat I 2.1 cells assessed as protection against TNFalpha-induced necroptosis measured after 24 hrs by MTS assay
TERT-RPE1 = experiment: Cytotoxicity against human TERT-RPE1 cells assessed as increase in LDH release at 0.01 to 50 uM measured after 24 hrs by CyQUANT reagent based assay; type: cell-based; details: tert-rpe1, 24 h, dose 0.01-50 µM
Outline: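 hTERT RPE-1 cells (DMEM-F12-Glutamax, 10% FCS, 37 °C, 5% CO2) exposed 24 h to compound from 0.01 to 50 μM; viability measured.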

[3] = biological target: T1, Receptor-interacting serine/threonine-protein kinase 1 (Homo sapiens); experiment: (§1) Inhibition of recombinant human RIPK1 kinase domain (8 to 322 residues) using myelin basic protein as substrate measured after 120 mins by [gamma-32P]ATP based scintillation counting method
[4] = biological target: T2, Receptor-interacting serine/threonine-protein kinase 1 (Homo sapiens, UniProt Q13546); experiment: as §1
T2 sequence (Q13546 whole entry): T1 sequence (whole entry)

CDK2/Cyclin A2 = CDK2/Cyclin A2 (Homo sapiens, UniProt P24941); experiment: Inhibition of human CDK2/cyclin A using histone H1 as substrate by ADP-glo assay; type: protein-complex assay
[5] = biological target: Dual specificity protein kinase CLK1 (Mus musculus, UniProt P22518); experiment: Inhibition of mouse recombinant CLK1 expressed in bacterial expression system using GRSRSRSRSRSR as substrate by ADP-glo assay
[6] = biological target: Dual specificity tyrosine-phosphorylation-regulated kinase 1A (Rattus norvegicus, UniProt Q63470); experiment: Inhibition of recombinant rat DYRK1A kinase domain (1 to 499 residues) expressed in bacterial expression system using KKISGRLSPIMTEQ as substrate by ADP-glo assay
[7] = biological target: T3, Serine/threonine-protein kinase haspin (Homo sapiens, UniProt Q8TF76); experiment: Inhibition of recombinant human HASPIN kinase domain (470 to 798 residues) expressed in bacterial expression system using histone H3(1-21) peptide as substrate by ADP-glo assay
T3 sequence (Q8TF76 whole entry): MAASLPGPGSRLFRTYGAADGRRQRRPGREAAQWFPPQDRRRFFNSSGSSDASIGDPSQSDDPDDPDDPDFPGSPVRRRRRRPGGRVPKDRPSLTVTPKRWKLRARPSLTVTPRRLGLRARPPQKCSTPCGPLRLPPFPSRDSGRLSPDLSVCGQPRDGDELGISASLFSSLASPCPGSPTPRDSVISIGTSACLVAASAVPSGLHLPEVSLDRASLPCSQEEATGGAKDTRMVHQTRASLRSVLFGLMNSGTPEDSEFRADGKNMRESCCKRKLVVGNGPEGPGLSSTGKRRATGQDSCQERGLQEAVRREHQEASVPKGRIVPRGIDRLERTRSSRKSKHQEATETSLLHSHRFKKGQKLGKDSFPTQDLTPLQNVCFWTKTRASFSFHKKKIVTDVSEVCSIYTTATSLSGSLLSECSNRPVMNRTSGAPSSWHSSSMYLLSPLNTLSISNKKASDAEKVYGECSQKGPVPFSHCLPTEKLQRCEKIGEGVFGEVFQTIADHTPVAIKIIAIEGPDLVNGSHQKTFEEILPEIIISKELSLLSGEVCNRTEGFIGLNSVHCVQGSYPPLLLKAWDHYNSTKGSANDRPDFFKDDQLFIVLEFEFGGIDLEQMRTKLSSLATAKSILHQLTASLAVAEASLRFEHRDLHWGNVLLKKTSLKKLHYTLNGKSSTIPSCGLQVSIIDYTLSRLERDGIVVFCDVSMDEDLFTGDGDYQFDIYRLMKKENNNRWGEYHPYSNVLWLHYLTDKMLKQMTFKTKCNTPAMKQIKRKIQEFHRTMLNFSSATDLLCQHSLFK

[8] = biological target: Serine/threonine-protein kinase pim-1 (Homo sapiens, UniProt P11309); experiment: Inhibition of recombinant human PIM1 expressed in bacterial expression system using histone H1 as substrate by ADP-glo assay
[9] = biological target: Tyrosine-protein kinase ABL1 (Homo sapiens, UniProt P00519); experiment: Inhibition of recombinant human ABL1 (118 to 535 residues) expressed in baculovirus infected Sf9 insect cells using EAIYAAPFAKKK as substrate by ADP-glo assay
[10] = biological target: Receptor-interacting serine/threonine-protein kinase 3 (Homo sapiens, UniProt Q9Y572); experiment: Inhibition of recombinant human RIPK3 expressed in baculovirus infected Sf9 insect cells using myelin basic protein as substrate by ADP-Glo assay
Aurora kinase B = Aurora kinase B (Homo sapiens, UniProt Q96GD4); experiment: Inhibition of recombinant human AURKB expressed in baculovirus infected Sf9 insect cells using myelin basic protein as substrate by ADP-Glo assay
Aurora kinase B, sequence (Q96GD4 whole entry): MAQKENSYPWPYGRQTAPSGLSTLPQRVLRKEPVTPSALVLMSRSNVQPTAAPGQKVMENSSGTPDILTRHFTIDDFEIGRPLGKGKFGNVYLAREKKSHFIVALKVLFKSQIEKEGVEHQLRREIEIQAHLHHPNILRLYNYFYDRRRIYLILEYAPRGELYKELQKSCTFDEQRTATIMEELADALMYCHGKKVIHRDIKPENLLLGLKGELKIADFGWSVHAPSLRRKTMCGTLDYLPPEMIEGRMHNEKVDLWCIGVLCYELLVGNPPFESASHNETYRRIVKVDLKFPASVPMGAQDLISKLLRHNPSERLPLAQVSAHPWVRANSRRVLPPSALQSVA

Receptor-interacting serine/threonine-protein kinase 3, sequence (Q9Y572 whole entry): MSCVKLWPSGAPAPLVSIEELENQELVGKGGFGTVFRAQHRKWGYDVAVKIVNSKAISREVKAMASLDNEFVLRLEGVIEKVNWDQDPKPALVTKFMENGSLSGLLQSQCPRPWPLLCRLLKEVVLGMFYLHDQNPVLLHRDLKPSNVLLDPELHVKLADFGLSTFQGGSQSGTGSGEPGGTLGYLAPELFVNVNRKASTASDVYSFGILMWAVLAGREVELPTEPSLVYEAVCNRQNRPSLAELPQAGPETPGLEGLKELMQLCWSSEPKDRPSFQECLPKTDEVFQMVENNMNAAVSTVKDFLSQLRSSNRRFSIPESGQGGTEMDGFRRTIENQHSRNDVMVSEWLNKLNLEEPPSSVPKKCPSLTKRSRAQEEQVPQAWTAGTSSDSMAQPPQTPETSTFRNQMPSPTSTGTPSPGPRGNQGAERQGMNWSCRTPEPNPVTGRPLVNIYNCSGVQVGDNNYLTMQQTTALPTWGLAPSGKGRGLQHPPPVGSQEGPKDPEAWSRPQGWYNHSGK
Dual specificity protein kinase CLK1, sequence (P22518 whole entry, the tested form may be a part): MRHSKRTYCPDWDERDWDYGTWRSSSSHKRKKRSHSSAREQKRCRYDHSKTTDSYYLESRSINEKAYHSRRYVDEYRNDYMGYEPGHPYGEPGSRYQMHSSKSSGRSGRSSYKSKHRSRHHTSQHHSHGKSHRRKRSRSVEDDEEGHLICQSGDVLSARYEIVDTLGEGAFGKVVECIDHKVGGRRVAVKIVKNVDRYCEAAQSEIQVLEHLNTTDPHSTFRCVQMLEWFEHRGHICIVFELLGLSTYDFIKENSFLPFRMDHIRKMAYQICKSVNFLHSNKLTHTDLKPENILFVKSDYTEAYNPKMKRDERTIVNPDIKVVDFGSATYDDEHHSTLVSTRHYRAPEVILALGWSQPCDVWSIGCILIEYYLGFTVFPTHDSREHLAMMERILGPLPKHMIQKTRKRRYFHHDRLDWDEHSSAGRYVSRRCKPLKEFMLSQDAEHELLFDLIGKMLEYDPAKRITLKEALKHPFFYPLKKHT
Serine/threonine-protein kinase pim-1, sequence (P11309 whole entry, the tested form may be a part): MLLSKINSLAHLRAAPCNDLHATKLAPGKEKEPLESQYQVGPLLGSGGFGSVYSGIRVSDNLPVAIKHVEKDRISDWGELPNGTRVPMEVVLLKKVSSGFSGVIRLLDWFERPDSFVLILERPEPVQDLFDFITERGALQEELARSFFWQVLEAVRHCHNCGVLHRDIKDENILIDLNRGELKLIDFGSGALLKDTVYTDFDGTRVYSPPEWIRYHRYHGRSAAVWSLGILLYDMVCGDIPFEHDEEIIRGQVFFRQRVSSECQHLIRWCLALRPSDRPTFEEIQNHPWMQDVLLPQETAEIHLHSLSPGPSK
Tyrosine-protein kinase ABL1, sequence (P00519 whole entry, the tested form may be a part): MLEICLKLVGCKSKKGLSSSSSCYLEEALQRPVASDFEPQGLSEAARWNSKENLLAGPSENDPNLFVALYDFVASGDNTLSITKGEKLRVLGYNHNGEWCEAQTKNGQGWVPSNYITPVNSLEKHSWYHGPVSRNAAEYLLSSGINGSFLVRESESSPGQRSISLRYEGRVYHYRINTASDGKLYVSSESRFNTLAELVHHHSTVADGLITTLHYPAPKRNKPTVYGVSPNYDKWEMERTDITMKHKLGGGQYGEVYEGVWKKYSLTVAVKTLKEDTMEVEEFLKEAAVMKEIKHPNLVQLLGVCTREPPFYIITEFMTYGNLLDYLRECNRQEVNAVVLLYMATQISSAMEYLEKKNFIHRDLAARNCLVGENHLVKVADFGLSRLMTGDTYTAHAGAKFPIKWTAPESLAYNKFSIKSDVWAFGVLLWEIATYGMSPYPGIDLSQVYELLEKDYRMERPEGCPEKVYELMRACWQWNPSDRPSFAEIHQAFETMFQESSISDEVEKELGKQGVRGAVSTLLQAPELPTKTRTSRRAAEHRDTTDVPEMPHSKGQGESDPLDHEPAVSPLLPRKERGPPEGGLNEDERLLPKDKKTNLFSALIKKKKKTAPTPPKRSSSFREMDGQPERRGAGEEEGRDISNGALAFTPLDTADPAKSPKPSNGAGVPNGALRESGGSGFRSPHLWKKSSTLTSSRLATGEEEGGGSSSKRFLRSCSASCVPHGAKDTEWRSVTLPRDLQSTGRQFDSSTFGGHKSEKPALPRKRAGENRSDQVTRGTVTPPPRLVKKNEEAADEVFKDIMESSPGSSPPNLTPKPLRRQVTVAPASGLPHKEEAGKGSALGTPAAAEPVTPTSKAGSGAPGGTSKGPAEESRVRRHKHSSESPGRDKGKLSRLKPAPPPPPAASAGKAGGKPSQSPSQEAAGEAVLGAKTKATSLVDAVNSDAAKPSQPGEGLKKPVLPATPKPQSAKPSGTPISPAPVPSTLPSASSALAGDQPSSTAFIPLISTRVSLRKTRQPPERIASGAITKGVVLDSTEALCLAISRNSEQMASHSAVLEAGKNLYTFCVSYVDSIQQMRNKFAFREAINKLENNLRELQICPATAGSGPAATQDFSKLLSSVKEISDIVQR

inhibition [3] | IC50 [4] [µM] | IC50 (CDK2/Cyclin A2) [µM] | IC50 [5] [µM] | IC50 [6] [µM] | IC50 [7] [µM] | IC50 [8] [µM] | IC50 [9] [µM] | IC50 [10] [µM] | IC50 (Aurora kinase B) [µM] | SMILES | Activity [1] [%] | inhibition [2] | Activity (TERT-RPE1)
Dose-dependent effect | 12.1 | > 10 | 0.8 | 1.8 | > 10 | > 10 | > 10 | > 10 | > 10 | CCCCNc1nc2ccc([N+](=O)[O-])cc2[nH]1 | 56.9 | Dose-dependent effect | Non-Toxic
Dose-dependent effect | 2.89 | > 10 | > 10 | 2.21 | > 10 | > 10 | > 10 | > 10 | > 10 | CCCCNc1nc2cc([N+](=O)[O-])ccc2s1 | 56.1 | Dose-dependent effect | Non-Toxic
